From ChEMBL document CHEMBL3351454, “Design, synthesis, antimicrobial evaluation and molecular docking studies of some new thiophene, pyrazole and pyridone derivatives bearing sulfisoxazole moiety” (2014) come the findings set out here.

What is called MIC is the lowest concentration that inhibits growth of the organism.

Converted amounts (≈) assume the structure as drawn.

The first assay has as its system Streptococcus pneumoniae. Put plainly: Antimicrobial activity against Streptococcus pneumoniae RCMB 010010 assessed as absence of turbidity after 24 hrs. Type of assay: functional. The conditions noted are these: RCMB 010010, 24 h. An outline of the steps:
(§1)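 Broth microdilution in Müller–Hinton broth. DMF stocks at 1000 µg/mL were diluted in broth to give twofold serial dilutions over 500–0.007 µg/mL. Bacterial inoculum was about 10^6 CFU/mL in 96-well plates, sealed and incubated at 37 °C for 24 h in a humid chamber. MIC was taken as the lowest concentration with no visible turbidity. DMF and uninoculated-medium controls were included. Only compounds giving zones >10 mm were tested.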
Take `Cc1noc(NS(=O)(=O)c2ccc(-n3c(S)c(C#N)c(-c4ccc(Cl)cc4)c(C#N)c3=O)cc2)c1C`: the MIC is 0.49 µg/mL (≈ 0.911 µM).

For a further assay, the system named is Escherichia coli. Put plainly: Antimicrobial activity against Escherichia coli RCMB 010052 assessed as inhibition zone at 5 mg/ml after 24 hrs. Type of assay: functional. The conditions noted are these: RCMB 010052, 24 h, read-out: IZ. An outline of the steps: (§2)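 Agar diffusion on nutrient agar seeded with 10^6 CFU/mL bacteria. Filter-paper disks were loaded with 100 µL of a 5 mg/mL compound solution in DMF, with a DMF-only control. Incubation was 37 °C for 24 h. Inhibition zone in mm (mean ± SD, triplicate plates) was measured beyond the 6 mm diameter.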
Take `Cc1noc(NS(=O)(=O)c2ccc(-n3c(S)c(C#N)c(-c4ccc(Cl)cc4)c(C#N)c3=O)cc2)c1C`: the zone of inhibition at 5000 µg/mL worked out at 20.6 mm.

For a further assay, the system named is Klebsiella pneumoniae. Put plainly: Antimicrobial activity against Klebsiella pneumoniae RCMB 010093 assessed as absence of turbidity after 24 hrs. The class given is functional. The conditions noted are these: RCMB 010093, 24 h. An outline of the steps:
as §1
Take `Cc1noc(NS(=O)(=O)c2ccc(-n3c(S)c(C#N)c(-c4ccc(Cl)cc4)c(C#N)c3=O)cc2)c1C`: the minimal inhibitory concentration (MIC) amounted to 0.24 µg/mL (≈ 0.446 µM).

A further assay relates to Klebsiella pneumoniae. In words: Antimicrobial activity against Klebsiella pneumoniae RCMB 010093 assessed as inhibition zone at 5 mg/ml after 24 hrs. The class given is functional. The conditions noted are these: RCMB 010093, 24 h, read-out: IZ. Summed up: as §2
Regarding `Cc1noc(NS(=O)(=O)c2ccc(-n3c(S)c(C#N)c(-c4ccc(Cl)cc4)c(C#N)c3=O)cc2)c1C`, the zone of inhibition at 5000 µg/mL was found to be 23.2 mm.

The next assay deals with Staphylococcus epidermidis. In words: Antimicrobial activity against Staphylococcus epidermidis RCMB 010024 assessed as inhibition zone at 5 mg/ml after 24 hrs. Type of assay: functional. As to conditions: RCMB 010024, 24 h, read-out: IZ. An outline of the steps:
as §2
For `Cc1noc(NS(=O)(=O)c2ccc(-n3c(S)c(C#N)c(-c4ccc(Cl)cc4)c(C#N)c3=O)cc2)c1C`, the zone of inhibition at 5000 µg/mL stood at 20.2 mm.

A further assay relates to Aspergillus fumigatus. Put plainly: Antifungal activity against Aspergillus fumigatus RCMB 02568 assessed as inhibition zone at 5 mg/ml after 48 hrs. Type of assay: functional. The conditions noted are these: RCMB 02568, 48 h, read-out: IZ. An outline of the steps:
(§3)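 Disk diffusion on nutrient agar seeded with 10^4 CFU/mL fungus. Sterile filter-paper disks carried 100 µL of a 5 mg/mL DMF solution, and DMF alone served as control. Plates were incubated at 25 °C for 48 h. Mean inhibition zone in mm ± SD was read beyond the 6 mm diameter, in triplicate.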
Turning to `Cc1noc(NS(=O)(=O)c2ccc(-n3c(S)c(C#N)c(-c4ccc(Cl)cc4)c(C#N)c3=O)cc2)c1C`, the zone of inhibition at 5000 µg/mL came to 21.6 mm.

A further assay deals with Geotrichum candidum. Put plainly: Antifungal activity against Geotrichum candidum RCMB 05097 assessed as absence of turbidity after 48 hrs. The conditions noted are these: RCMB 05097, 48 h. Type of assay: functional. An outline of the steps: (§4)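 Broth microdilution in Sabouraud liquid medium. DMF stocks at 1000 µg/mL were diluted in broth to give twofold serial dilutions over 500–0.007 µg/mL. Fungal inoculum was about 10^4 CFU/mL in 96-well plates, sealed and incubated at 25 °C for 48 h in a humid chamber. MIC was taken as the lowest concentration with no visible turbidity. DMF and uninoculated-medium controls were included.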
In the case of `Cc1noc(NS(=O)(=O)c2ccc(-n3c(S)c(C#N)c(-c4ccc(Cl)cc4)c(C#N)c3=O)cc2)c1C`, the MIC stood at 0.24 µg/mL (≈ 0.446 µM).

Another assay concerns Streptococcus pneumoniae. Put plainly: Antimicrobial activity against Streptococcus pneumoniae RCMB 010010 assessed as inhibition zone at 5 mg/ml after 24 hrs. Type of assay: functional. The conditions noted are these: RCMB 010010, 24 h, read-out: IZ. An outline of the steps:
as §2
As for `Cc1noc(NS(=O)(=O)c2ccc(-n3c(S)c(C#N)c(-c4ccc(Cl)cc4)c(C#N)c3=O)cc2)c1C`, the zone of inhibition at 5000 µg/mL stood at 22.3 mm.

The next assay has as its system Geotrichum candidum. Put plainly: Antifungal activity against Geotrichum candidum RCMB 05097 assessed as inhibition zone at 5 mg/ml after 48 hrs. The class given is functional. The conditions noted are these: RCMB 05097, 48 h, read-out: IZ. An outline of the steps:
as §3
With `Cc1noc(NS(=O)(=O)c2ccc(-n3c(S)c(C#N)c(-c4ccc(Cl)cc4)c(C#N)c3=O)cc2)c1C`, the zone of inhibition at 5000 µg/mL turned out to be 22.8 mm.

The subject of the next assay is Staphylococcus epidermidis. In words: Antimicrobial activity against Staphylococcus epidermidis RCMB 010024 assessed as absence of turbidity after 24 hrs. The class given is functional. As to conditions: RCMB 010024, 24 h. Summed up: as §1
As to `Cc1noc(NS(=O)(=O)c2ccc(-n3c(S)c(C#N)c(-c4ccc(Cl)cc4)c(C#N)c3=O)cc2)c1C`, the MIC amounted to 0.49 µg/mL (≈ 0.911 µM).

The subject of another assay is Proteus vulgaris. Put plainly: Antimicrobial activity against Proteus vulgaris RCMB 010085 assessed as inhibition zone at 5 mg/ml after 24 hrs. The class given is functional. As to conditions: RCMB 010085, 24 h, read-out: IZ. An outline of the steps:
as §2
In the case of `Cc1noc(NS(=O)(=O)c2ccc(-n3c(S)c(C#N)c(-c4ccc(Cl)cc4)c(C#N)c3=O)cc2)c1C`, the zone of inhibition at 5000 µg/mL is 19.3 mm.

The subject of the next assay is Bacillus subtilis. In words: Antimicrobial activity against Bacillis subtilis RCMB 010067 assessed as inhibition zone at 5 mg/ml after 24 hrs. Type of assay: functional. The conditions noted are these: RCMB 010067, 24 h, read-out: IZ. Summed up:
as §2
As to `Cc1noc(NS(=O)(=O)c2ccc(-n3c(S)c(C#N)c(-c4ccc(Cl)cc4)c(C#N)c3=O)cc2)c1C`, the zone of inhibition at 5000 µg/mL is 24.4 mm.

Another assay has as its system Syncephalastrum racemosum. In words: Antifungal activity against Syncephalastrum racemosum RCMB 05922 assessed as absence of turbidity after 48 hrs. The class given is functional. As to conditions: RCMB 05922, 48 h.
`Cc1noc(NS(=O)(=O)c2ccc(-n3c(S)c(C#N)c(-c4ccc(Cl)cc4)c(C#N)c3=O)cc2)c1C`: the MIC was found to be 1.95 µg/mL (≈ 3.62 µM).

The test system of another assay is Escherichia coli. In words: Antimicrobial activity against Escherichia coli RCMB 010052 assessed as absence of turbidity after 24 hrs. The class given is functional. As to conditions: RCMB 010052, 24 h. Summed up:
as §1
`Cc1noc(NS(=O)(=O)c2ccc(-n3c(S)c(C#N)c(-c4ccc(Cl)cc4)c(C#N)c3=O)cc2)c1C`: the MIC worked out at 0.98 µg/mL (≈ 1.82 µM).

Another assay deals with Syncephalastrum racemosum. Put plainly: Antifungal activity against Syncephalastrum racemosum RCMB 05922 assessed as inhibition zone at 5 mg/ml after 48 hrs. Type of assay: functional. The conditions noted are these: RCMB 05922, 48 h, read-out: IZ.
In the case of `Cc1noc(NS(=O)(=O)c2ccc(-n3c(S)c(C#N)c(-c4ccc(Cl)cc4)c(C#N)c3=O)cc2)c1C`, the zone of inhibition at 5000 µg/mL turned out to be 20.2 mm.

In the next assay the test system is Bacillus subtilis. Put plainly: Antimicrobial activity against Bacillis subtilis RCMB 010067 assessed as absence of turbidity after 24 hrs. Type of assay: functional. As to conditions: RCMB 010067, 24 h. An outline of the steps:
as §1
For the compound `Cc1noc(NS(=O)(=O)c2ccc(-n3c(S)c(C#N)c(-c4ccc(Cl)cc4)c(C#N)c3=O)cc2)c1C`, the MIC was 0.12 µg/mL (≈ 0.223 µM).

The next assay deals with Aspergillus fumigatus. In words: Antifungal activity against Aspergillus fumigatus RCMB 02568 assessed as absence of turbidity after 48 hrs. The class given is functional. As to conditions: RCMB 02568, 48 h. An outline of the steps:
as §4
For `Cc1noc(NS(=O)(=O)c2ccc(-n3c(S)c(C#N)c(-c4ccc(Cl)cc4)c(C#N)c3=O)cc2)c1C`, the minimum inhibitory concentration (MIC) was 0.98 µg/mL (≈ 1.82 µM).

The test system of the next assay is Proteus vulgaris. In words: Antimicrobial activity against Proteus vulgaris RCMB 010085 assessed as absence of turbidity after 24 hrs. Type of assay: functional. As to conditions: RCMB 010085, 24 h. An outline of the steps: as §1
For `Cc1noc(NS(=O)(=O)c2ccc(-n3c(S)c(C#N)c(-c4ccc(Cl)cc4)c(C#N)c3=O)cc2)c1C`, the MIC worked out at 3.9 µg/mL (≈ 7.25 µM).
